ChEMBL document CHEMBL3593171, “Characterization of l-Digitoxosyl-phenanthroviridin from Streptomyces venezuelae ISP5230” (2015)

assay: Cytotoxicity against human NCI60 cells by NCI protocol based assay; format: functional
How it was run: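 NCI-60 human tumour cell line panel run per the NCI protocol, with ethanol used as solvent in place of DMSO. Single-dose screen at 10 μM first, then five-dose assay from 10 nM to 100 μM at log10 intervals. Percent growth was plotted against concentration for each cell line, and GI50, TGI and LC50 were calculated from the dose–response curves.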

`Cc1cc(O)c2c(c1)C1OC(=O)[C@H](COCc3cn(Cc4ccccc4)nn3)N1C1=C2C(=O)c2cccc(O[C@H]3C[C@@H](O)[C@@H](O)[C@H](C)O3)c2C1=O` (stereo partly drawn) and `CCCC1C(=O)OC2c3cc(C)cc(O)c3C3=C(C(=O)c4c(O[C@H]5C[C@@H](O)[C@@H](O)[C@H](C)O5)cccc4C3=O)N12` (stereo partly drawn) are within 1.5-fold of each other in GI50: 6.1 µM for the first, 4.79 µM for the second.

`Cc1cc(O)c2c(c1)[C@@H]1OC(=O)CN1C1=C2C(=O)c2cccc(O[C@H]3C[C@@H](O)[C@@H](O)[C@H](C)O3)c2C1=O` [JADOMYCIN G] and `Cc1cc(O)c2c(c1)[C@@H]1OC(=O)[C@H]([C@H](C)O)N1C1=C2C(=O)c2cccc(O[C@H]3C[C@@H](O)[C@@H](O)[C@H](C)O3)c2C1=O` [JADOMYCIN T] are within 1.5-fold of each other in GI50: 1.68 µM for the first, 1.35 µM for the second.

`CC(=O)OC[C@@H]1O[C@@H](n2cc(COC[C@H]3C(=O)OC4c5cc(C)cc(O)c5C5=C(C(=O)c6c(O[C@H]7C[C@@H](O)[C@@H](O)[C@H](C)O7)cccc6C5=O)N43)nn2)[C@H](OC(C)=O)[C@H](OC(C)=O)[C@H]1OC(C)=O` (stereo partly drawn) and `CC(=O)O[C@H]1O[C@@H](n2cc(COC[C@H]3C(=O)OC4c5cc(C)cc(O)c5C5=C(C(=O)c6c(O[C@H]7C[C@@H](O)[C@@H](O)[C@H](C)O7)cccc6C5=O)N43)nn2)[C@@H](OC(C)=O)[C@@H](OC(C)=O)[C@@H]1OC(C)=O` (stereo partly drawn) are within 1.5-fold of each other in GI50: 3.7 µM for the first, 3.5 µM for the second.

`Cc1cc(O)c2c3c(ncc2c1)C(=O)c1c(O[C@H]2C[C@@H](O)[C@@H](O)[C@H](C)O2)cccc1C3=O` and `Cc1cc(O)c2c(c1)[C@@H]1OC(=O)[C@H](CC(C)C)N1C1=C2C(=O)c2cccc(O[C@H]3C[C@@H](O)[C@@H](O)[C@H](C)O3)c2C1=O` [JADOMYCIN L] are within 1.5-fold of each other in GI50: 2.14 µM for the first, 1.82 µM for the second.

`CC(=O)O[C@@H]1[C@@H](OC(C)=O)[C@H](C)O[C@@H](n2cc(COC[C@H]3C(=O)OC4c5cc(C)cc(O)c5C5=C(C(=O)c6c(O[C@H]7C[C@@H](O)[C@@H](O)[C@H](C)O7)cccc6C5=O)N43)nn2)[C@@H]1OC(C)=O` (stereo partly drawn) and `CC(=O)O[C@@H]1[C@@H](OC(C)=O)[C@H](C)O[C@H](n2cc(COC[C@H]3C(=O)OC4c5cc(C)cc(O)c5C5=C(C(=O)c6c(O[C@H]7C[C@@H](O)[C@@H](O)[C@H](C)O7)cccc6C5=O)N43)nn2)[C@@H]1OC(C)=O` (stereo partly drawn) are the same in GI50: 3.1 µM for the first, 3.1 µM for the second.

In the case of `CCCCC1C(=O)OC2c3cc(C)cc(O)c3C3=C(C(=O)c4c(O[C@H]5C[C@@H](O)[C@@H](O)[C@H](C)O5)cccc4C3=O)N12` (stereo partly drawn), the GI50 is reported as 3.89 µM.

`Cc1cc(O)c2c(c1)C1OC(=O)[C@H](COCc3cn(Cc4ccccc4)nn3)N1C1=C2C(=O)c2cccc(O[C@H]3C[C@@H](O)[C@@H](O)[C@H](C)O3)c2C1=O` (stereo partly drawn) and `CCCC1C(=O)OC2c3cc(C)cc(O)c3C3=C(C(=O)c4c(O[C@H]5C[C@@H](O)[C@@H](O)[C@H](C)O5)cccc4C3=O)N12` (stereo partly drawn) are within 1.5-fold of each other in LC50: 14.9 µM for the first, 19 µM for the second.

Compared with `Cc1cc(O)c2c(c1)[C@@H]1OC(=O)CN1C1=C2C(=O)c2cccc(O[C@H]3C[C@@H](O)[C@@H](O)[C@H](C)O3)c2C1=O` [JADOMYCIN G], `Cc1cc(O)c2c(c1)[C@@H]1OC(=O)[C@H]([C@H](C)O)N1C1=C2C(=O)c2cccc(O[C@H]3C[C@@H](O)[C@@H](O)[C@H](C)O3)c2C1=O` [JADOMYCIN T] is 5.9-fold lower in LC50: 38.5 µM for the first, 6.5 µM for the second.

`CC(=O)OC[C@@H]1O[C@@H](n2cc(COC[C@H]3C(=O)OC4c5cc(C)cc(O)c5C5=C(C(=O)c6c(O[C@H]7C[C@@H](O)[C@@H](O)[C@H](C)O7)cccc6C5=O)N43)nn2)[C@H](OC(C)=O)[C@H](OC(C)=O)[C@H]1OC(C)=O` (stereo partly drawn) and `CC(=O)O[C@H]1O[C@@H](n2cc(COC[C@H]3C(=O)OC4c5cc(C)cc(O)c5C5=C(C(=O)c6c(O[C@H]7C[C@@H](O)[C@@H](O)[C@H](C)O7)cccc6C5=O)N43)nn2)[C@@H](OC(C)=O)[C@@H](OC(C)=O)[C@@H]1OC(C)=O` (stereo partly drawn) are within 1.5-fold of each other in LC50: 10.9 µM for the first, 11.8 µM for the second.

Compared with `Cc1cc(O)c2c3c(ncc2c1)C(=O)c1c(O[C@H]2C[C@@H](O)[C@@H](O)[C@H](C)O2)cccc1C3=O`, `Cc1cc(O)c2c(c1)[C@@H]1OC(=O)[C@H](CC(C)C)N1C1=C2C(=O)c2cccc(O[C@H]3C[C@@H](O)[C@@H](O)[C@H](C)O3)c2C1=O` [JADOMYCIN L] is 2-fold lower in LC50: 18.2 µM for the first, 9.3 µM for the second.

`CC(=O)O[C@@H]1[C@@H](OC(C)=O)[C@H](C)O[C@@H](n2cc(COC[C@H]3C(=O)OC4c5cc(C)cc(O)c5C5=C(C(=O)c6c(O[C@H]7C[C@@H](O)[C@@H](O)[C@H](C)O7)cccc6C5=O)N43)nn2)[C@@H]1OC(C)=O` (stereo partly drawn) and `CC(=O)O[C@@H]1[C@@H](OC(C)=O)[C@H](C)O[C@H](n2cc(COC[C@H]3C(=O)OC4c5cc(C)cc(O)c5C5=C(C(=O)c6c(O[C@H]7C[C@@H](O)[C@@H](O)[C@H](C)O7)cccc6C5=O)N43)nn2)[C@@H]1OC(C)=O` (stereo partly drawn) are within 1.5-fold of each other in LC50: 11.6 µM for the first, 9.8 µM for the second.

`CCCCC1C(=O)OC2c3cc(C)cc(O)c3C3=C(C(=O)c4c(O[C@H]5C[C@@H](O)[C@@H](O)[C@H](C)O5)cccc4C3=O)N12` (stereo partly drawn) gave an LC50 of 18 µM.

`Cc1cc(O)c2c(c1)C1OC(=O)[C@H](COCc3cn(Cc4ccccc4)nn3)N1C1=C2C(=O)c2cccc(O[C@H]3C[C@@H](O)[C@@H](O)[C@H](C)O3)c2C1=O` (stereo partly drawn) and `CCCC1C(=O)OC2c3cc(C)cc(O)c3C3=C(C(=O)c4c(O[C@H]5C[C@@H](O)[C@@H](O)[C@H](C)O5)cccc4C3=O)N12` (stereo partly drawn) are within 1.5-fold of each other in TGI: 11.9 µM for the first, 10 µM for the second.

Compared with `Cc1cc(O)c2c(c1)[C@@H]1OC(=O)CN1C1=C2C(=O)c2cccc(O[C@H]3C[C@@H](O)[C@@H](O)[C@H](C)O3)c2C1=O` [JADOMYCIN G], `Cc1cc(O)c2c(c1)[C@@H]1OC(=O)[C@H]([C@H](C)O)N1C1=C2C(=O)c2cccc(O[C@H]3C[C@@H](O)[C@@H](O)[C@H](C)O3)c2C1=O` [JADOMYCIN T] is 3.2-fold lower in TGI: 9.6 µM for the first, 3.02 µM for the second.

`CC(=O)OC[C@@H]1O[C@@H](n2cc(COC[C@H]3C(=O)OC4c5cc(C)cc(O)c5C5=C(C(=O)c6c(O[C@H]7C[C@@H](O)[C@@H](O)[C@H](C)O7)cccc6C5=O)N43)nn2)[C@H](OC(C)=O)[C@H](OC(C)=O)[C@H]1OC(C)=O` (stereo partly drawn) and `CC(=O)O[C@H]1O[C@@H](n2cc(COC[C@H]3C(=O)OC4c5cc(C)cc(O)c5C5=C(C(=O)c6c(O[C@H]7C[C@@H](O)[C@@H](O)[C@H](C)O7)cccc6C5=O)N43)nn2)[C@@H](OC(C)=O)[C@@H](OC(C)=O)[C@@H]1OC(C)=O` (stereo partly drawn) are within 1.5-fold of each other in TGI: 6.6 µM for the first, 7.2 µM for the second.

`Cc1cc(O)c2c3c(ncc2c1)C(=O)c1c(O[C@H]2C[C@@H](O)[C@@H](O)[C@H](C)O2)cccc1C3=O` and `Cc1cc(O)c2c(c1)[C@@H]1OC(=O)[C@H](CC(C)C)N1C1=C2C(=O)c2cccc(O[C@H]3C[C@@H](O)[C@@H](O)[C@H](C)O3)c2C1=O` [JADOMYCIN L] are within 1.5-fold of each other in TGI: 5.75 µM for the first, 4.1 µM for the second.

`CC(=O)O[C@@H]1[C@@H](OC(C)=O)[C@H](C)O[C@@H](n2cc(COC[C@H]3C(=O)OC4c5cc(C)cc(O)c5C5=C(C(=O)c6c(O[C@H]7C[C@@H](O)[C@@H](O)[C@H](C)O7)cccc6C5=O)N43)nn2)[C@@H]1OC(C)=O` (stereo partly drawn) and `CC(=O)O[C@@H]1[C@@H](OC(C)=O)[C@H](C)O[C@H](n2cc(COC[C@H]3C(=O)OC4c5cc(C)cc(O)c5C5=C(C(=O)c6c(O[C@H]7C[C@@H](O)[C@@H](O)[C@H](C)O7)cccc6C5=O)N43)nn2)[C@@H]1OC(C)=O` (stereo partly drawn) are within 1.5-fold of each other in TGI: 6.8 µM for the first, 6.3 µM for the second.

`CCCCC1C(=O)OC2c3cc(C)cc(O)c3C3=C(C(=O)c4c(O[C@H]5C[C@@H](O)[C@@H](O)[C@H](C)O5)cccc4C3=O)N12` (stereo partly drawn) showed a TGI of 8.7 µM.
